The target of the experiment is T1, OR1A1 (Homo sapiens) (UniProt Q9P1Q5).
T1 sequence (whole entry): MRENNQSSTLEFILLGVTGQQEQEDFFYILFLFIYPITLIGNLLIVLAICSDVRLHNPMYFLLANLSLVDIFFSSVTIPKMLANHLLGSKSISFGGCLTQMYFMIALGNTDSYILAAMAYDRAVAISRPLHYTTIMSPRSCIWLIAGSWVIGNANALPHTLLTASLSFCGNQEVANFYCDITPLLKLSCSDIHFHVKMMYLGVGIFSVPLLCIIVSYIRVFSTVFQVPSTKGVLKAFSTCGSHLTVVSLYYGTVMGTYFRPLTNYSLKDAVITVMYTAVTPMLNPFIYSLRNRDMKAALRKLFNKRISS
The note with it: stereoisomer not certain. In short, it runs like this:
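Transient luciferase assays in mammalian cell lines were common, though methods varied by source. The values come from published papers and their supplementary material, with extra details from the original authors when needed. Responsive refers to a measured signal the original authors judged statistically different from baseline, and non-responsive (inactive) to the remainder.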

Data on 1 compound can be found in the M2OR odorant receptor database.
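Further: active if original authors judged signal statistically different from baseline.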

Take `CC(=O)CC(=O)CC(C)C`: the “odorant receptor agonist call” value is “active”.
